Test results reported in ChEMBL document CHEMBL1671620, “Mutations in the fks1 gene in Candida albicans, C. tropicalis, and C. krusei correlate with elevated caspofungin MICs uncovered in AM3 medium using the method of the European Committee on Antibiotic Susceptibility Testing” (2008).
In brackets after ≈: the same amount, converted by molar mass.

Columns and labels:
Candida albicans [1] = experiment: Antifungal activity against Candida albicans isolate 3 expressing wild type 1,3-beta-glucan synthase grown on AM3 media after 48 hrs by EUCAST microdilution method; format: functional; conditions: isolate 3, 24 h, in the assay text read “after 24 hrs” for “after 48 hrs”
Outline: (§1)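 EUCAST (AFST-EUCAST) broth microdilution with caspofungin at 0.015 to 8 μg/ml final, in AM3 with glucose added to 2% final. Final inoculum was 10⁵ yeast cells/ml, with microplates prepared in batches and stored at −20°C. Plates were incubated at 35°C in humid ambient air and read spectrophotometrically after shaking at 24 h and 48 h. MIC was ≥50% growth reduction versus drug-free well; 90% end point also read at both times.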

Candida albicans [2] = experiment: Antifungal activity against Candida albicans isolate 4 expressing wild type 1,3-beta-glucan synthase grown on AM3 media after 48 hrs by EUCAST microdilution method; format: functional; conditions: isolate 4, 24 h, in the assay text read “after 24 hrs” for “after 48 hrs”; outline: as §1
Candida albicans [3] = experiment: Antifungal activity against Candida albicans isolate 8 expressing wild type 1,3-beta-glucan synthase grown on AM3 media after 48 hrs by EUCAST microdilution method; format: functional; conditions: isolate 8, 24 h, in the assay text read “after 24 hrs” for “after 48 hrs”; outline: as §1
Candida albicans [4] = experiment: Antifungal activity against Candida albicans isolate 9 expressing wild type 1,3-beta-glucan synthase grown on AM3 media after 48 hrs by EUCAST microdilution method; format: functional; conditions: isolate 9, 24 h, in the assay text read “after 24 hrs” for “after 48 hrs”; outline: as §1
Candida albicans [5] = experiment: Antifungal activity against Candida albicans isolate 12 expressing wild type 1,3-beta-glucan synthase grown on AM3 media after 48 hrs by EUCAST microdilution method; format: functional; conditions: isolate 12, 24 h, in the assay text read “after 24 hrs” for “after 48 hrs”; outline: as §1
Candida albicans [6] = experiment: Antifungal activity against Candida albicans isolate 16 expressing wild type 1,3-beta-glucan synthase grown on AM3 media after 48 hrs by EUCAST microdilution method; format: functional; conditions: isolate 16, 24 h, in the assay text read “after 24 hrs” for “after 48 hrs”; outline: as §1
Candida albicans [7] = experiment: Antifungal activity against Candida albicans isolate 10 expressing wild type 1,3-beta-glucan synthase grown on AM3 media after 48 hrs by EUCAST microdilution method; format: functional; conditions: isolate 10, 24 h, in the assay text read “after 24 hrs” for “after 48 hrs”; outline: as §1
Pichia kudriavzevii [8] = experiment: Antifungal activity against Candida krusei ATCC 6258 expressing wild type 1,3-beta-glucan synthase grown on AM3 media after 48 hrs by EUCAST microdilution method; format: functional; conditions: ATCC 6258, 24 h, in the assay text read “after 24 hrs” for “after 48 hrs”; outline: as §1
Candida tropicalis [9] = experiment: Antifungal activity against Candida tropicalis ATCC 750 expressing wild type 1,3-beta-glucan synthase grown on RPMI media after 48 hrs by EUCAST microdilution method; format: functional; conditions: ATCC 750, 24 h, in the assay text read “24 hrs” for “48 hrs”
Outline: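 EUCAST (AFST-EUCAST) broth microdilution with caspofungin at 0.015 to 8 μg/ml final, in RPMI 1640 buffered to pH 7.0 with 0.165 M MOPS and glucose added to 2% final. Final inoculum was 10⁵ yeast cells/ml. Plates were incubated at 35°C in humid ambient air and read spectrophotometrically after shaking at 24 h and 48 h. MIC was ≥50% growth reduction versus drug-free well; 90% end point also read at both times.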

Candida albicans [10] = experiment: Antifungal activity against Candida albicans isolate 1 expressing wild type 1,3-beta-glucan synthase grown on RPMI media after 24 hrs by EUCAST microdilution method; conditions: isolate 1, 24 h
Candida albicans [11] = experiment: Antifungal activity against Candida albicans isolate 6 expressing wild type 1,3-beta-glucan synthase grown on RPMI media after 24 hrs by EUCAST microdilution method; conditions: isolate 6, 24 h
Candida albicans [12] = experiment: Antifungal activity against Candida albicans isolate 8 expressing wild type 1,3-beta-glucan synthase grown on RPMI media after 24 hrs by EUCAST microdilution method; conditions: isolate 8, 24 h
Candida albicans [13] = experiment: Antifungal activity against Candida albicans isolate 7 expressing wild type 1,3-beta-glucan synthase grown on RPMI media after 24 hrs by EUCAST microdilution method; conditions: isolate 7, 24 h
Candida albicans [14] = experiment: Antifungal activity against Candida albicans isolate 15 expressing wild type 1,3-beta-glucan synthase grown on RPMI media after 24 hrs by EUCAST microdilution method; conditions: isolate 15, 24 h
Candida albicans [15] = experiment: Antifungal activity against Candida albicans isolate 25 expressing wild type 1,3-beta-glucan synthase grown on RPMI media after 24 hrs by EUCAST microdilution method; conditions: isolate 25, 24 h
Candida albicans [16] = experiment: Antifungal activity against Candida albicans isolate 10 expressing wild type 1,3-beta-glucan synthase grown on RPMI media after 24 hrs by EUCAST microdilution method; conditions: isolate 10, 24 h
Candida tropicalis [17] = experiment: Antifungal activity against Candida tropicalis isolate 1 expressing wild type 1,3-beta-glucan synthase grown on RPMI media after 24 hrs by EUCAST microdilution method; conditions: isolate 1, 24 h
Candida albicans [18] = experiment: Antifungal activity against Candida albicans isolate B311 expressing wild type 1,3-beta-glucan synthase grown on RPMI media after 24 hrs by EUCAST microdilution method; conditions: isolate B311, 24 h
Pichia kudriavzevii [19] = experiment: Antifungal activity against Candida krusei isolate 1 harboring 1,3-beta-glucan synthase HS1 point mutant grown on AM3 media after 24 hrs by EUCAST microdilution method; conditions: isolate 1, 24 h
Candida albicans [20] = experiment: Antifungal activity against Candida albicans isolate 20 harboring 1,3-beta-glucan synthase HS1 point mutant grown on AM3 media after 24 hrs by EUCAST microdilution method; conditions: isolate 20, 24 h
Candida albicans [21] = experiment: Antifungal activity against Candida albicans isolate 21 harboring 1,3-beta-glucan synthase HS1 point mutant grown on AM3 media after 24 hrs by EUCAST microdilution method; conditions: isolate 21, 24 h
Candida albicans [22] = experiment: Antifungal activity against Candida albicans isolate 23 harboring 1,3-beta-glucan synthase HS2 point mutant grown on AM3 media after 24 hrs by EUCAST microdilution method; conditions: isolate 23, 24 h
Candida albicans [23] = experiment: Antifungal activity against Candida albicans isolate 24 harboring 1,3-beta-glucan synthase HS1 point mutant grown on AM3 media after 24 hrs by EUCAST microdilution method; conditions: isolate 24, 24 h
Candida albicans [24] = experiment: Antifungal activity against Candida albicans isolate 19 harboring 1,3-beta-glucan synthase HS1 point mutant grown on RPMI media after 24 hrs by EUCAST microdilution method; conditions: isolate 19, 24 h
Candida tropicalis [25] = experiment: Antifungal activity against Candida tropicalis isolate 2 harboring 1,3-beta-glucan synthase HS1 point mutant grown on AM3 media after 24 hrs by EUCAST microdilution method; conditions: isolate 2, 24 h

CC[C@H](C)C[C@H](C)CCCCCCCCC(=O)N[C@H]1C[C@@H](O)[C@@H](NCCN)NC(=O)[C@@H]2[C@@H](O)CCN2C(=O)[C@H]([C@H](O)CCN)NC(=O)[C@H]([C@H](O)[C@@H](O)c2ccc(O)cc2)NC(=O)[C@@H]2C[C@@H](O)CN2C(=O)[C@H]([C@@H](C)O)NC1=O [CASPOFUNGIN]
MIC (Candida albicans [1]): 0.06 mg/L (≈ 0.0549 µM) | MIC (Candida albicans [2]): 0.03 mg/L (≈ 0.0274 µM) | MIC (Candida albicans [3]): 0.03 mg/L (≈ 0.0274 µM) | MIC (Candida albicans [4]): 0.03 mg/L (≈ 0.0274 µM) | MIC (Candida albicans [5]): 0.03 mg/L (≈ 0.0274 µM) | MIC (Candida albicans [6]): 0.03 mg/L (≈ 0.0274 µM) | MIC (Candida albicans [7]): 0.06 mg/L (≈ 0.0549 µM) | MIC (Pichia kudriavzevii [8]): 0.06 mg/L (≈ 0.0549 µM) | MIC (Candida tropicalis [9]): 0.5 mg/L (≈ 0.457 µM) | MIC (Candida albicans [10]): 0.25 mg/L (≈ 0.229 µM) | MIC (Candida albicans [11]): 0.5 mg/L (≈ 0.457 µM) | MIC (Candida albicans [12]): 0.5 mg/L (≈ 0.457 µM) | MIC (Candida albicans [13]): 0.5 mg/L (≈ 0.457 µM) | MIC (Candida albicans [14]): 0.25 mg/L (≈ 0.229 µM) | MIC (Candida albicans [15]): 0.25 mg/L (≈ 0.229 µM) | MIC (Candida albicans [16]): 0.5 mg/L (≈ 0.457 µM) | MIC (Candida tropicalis [17]): 2 mg/L (≈ 1.83 µM) | MIC (Candida albicans [18]): 0.5 mg/L (≈ 0.457 µM) | MIC (Pichia kudriavzevii [19]): 4 mg/L (≈ 3.66 µM) | MIC (Candida albicans [20]): 2 mg/L (≈ 1.83 µM) | MIC (Candida albicans [21]): 1 mg/L (≈ 0.915 µM) | MIC (Candida albicans [22]): 0.5 mg/L (≈ 0.457 µM) | MIC (Candida albicans [23]): 16 mg/L (≈ 14.6 µM) | MIC (Candida albicans [24]): 1 mg/L (≈ 0.915 µM) | MIC (Candida tropicalis [25]): 1 mg/L (≈ 0.915 µM)
